Experimental data from ChEMBL document CHEMBL4689842, “EUbOPEN Chemogenomics Library wave 1” (2021).

System: HEK-293T
Assay: Multiplex assay against HEK293T;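 as to Population Tubulin-Different-Phenotype (%): share of the cells with healthy nuclei that show this phenotype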
Assay type: toxicity, cell-based
Conditions: human
Method in brief: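 Per cents of healthy-nucleus cells form the tubulin, mitochondrial-mass and membrane-permeability phenotype values. Live cells were stained at seeding with Hoechst33342, BioTracker Green Microtubule Cytoskeleton Dye, MitoTracker Red and Annexin V Alexa Fluor 680. After compound addition they were imaged on a CQ1 microscope at 37°C and 5% CO2, and CellPathfinder machine-learning gating split them into Hoechst high-intensity objects or normal cells, normal cells into healthy, pyknosed or fragmented nuclei, and pyknosed cells into mitotic or apoptotic.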

[1] = 12 h, 1 µM, compound concentration 1 uM, replicate 1
[2] = 12 h, 1 µM, compound concentration 1 uM, replicate 2
[3] = 12 h, 10 µM, compound concentration 10 uM, replicate 1
[4] = 12 h, 10 µM, compound concentration 10 uM, replicate 2
[5] = 24 h, 1 µM, compound concentration 1 uM, replicate 1
[6] = 24 h, 1 µM, compound concentration 1 uM, replicate 2
[7] = 24 h, 10 µM, compound concentration 10 uM, replicate 1
[8] = 24 h, 10 µM, compound concentration 10 uM, replicate 2
[9] = 48 h, 1 µM, compound concentration 1 uM, replicate 1
[10] = 48 h, 1 µM, compound concentration 1 uM, replicate 2
[11] = 48 h, 10 µM, compound concentration 10 uM, replicate 1
[12] = 48 h, 10 µM, compound concentration 10 uM, replicate 2

CNc1nc(NCc2ccc(NS(C)(=O)=O)cc2Cl)cc(-c2ccccn2)n1
Population Apoptotic (%) [1]: 52%
Population Fragmented Nuclei (%) [1]: 18%
Population Healthy Nuclei (%) [1]: 36%
Population Hoechst High Intensity Objects (%) [1]: 17%
Population Membrane Permeable-Phenotype (%) [1]: 3%
Population Mitochondria Different-Phenotype (%) [1]: 75%
Population Mitotic Cells (%) [1]: 48%
Population Normal (%) [1]: 82%
Population Pyknosed Nuclei (%) [1]: 44%
Population Tubulin-Different-Phenotype (%) [1]: 38%
Total Cell Count [1]: 203
Population Apoptotic (%) [2]: 14%
Population Fragmented Nuclei (%) [2]: 6%
Population Healthy Nuclei (%) [2]: 43%
Population Hoechst High Intensity Objects (%) [2]: 2%
Population Membrane Permeable-Phenotype (%) [2]: 6%
Population Mitochondria Different-Phenotype (%) [2]: 18%
Population Mitotic Cells (%) [2]: 85%
Population Normal (%) [2]: 97%
Population Pyknosed Nuclei (%) [2]: 50%
Population Tubulin-Different-Phenotype (%) [2]: 23%
Total Cell Count [2]: 273
Population Apoptotic (%) [3]: 60%
Population Fragmented Nuclei (%) [3]: 9%
Population Healthy Nuclei (%) [3]: 25%
Population Hoechst High Intensity Objects (%) [3]: 14%
Population Mitochondria Different-Phenotype (%) [3]: 95%
Population Mitotic Cells (%) [3]: 39%
Population Normal (%) [3]: 85%
Population Pyknosed Nuclei (%) [3]: 65%
Population Tubulin-Different-Phenotype (%) [3]: 92%
Total Cell Count [3]: 190
Population Apoptotic (%) [4]: 25%
Population Fragmented Nuclei (%) [4]: 4%
Population Healthy Nuclei (%) [4]: 18%
Population Hoechst High Intensity Objects (%) [4]: 4%
Population Membrane Permeable-Phenotype (%) [4]: 0%
Population Mitochondria Different-Phenotype (%) [4]: 50%
Population Mitotic Cells (%) [4]: 74%
Population Normal (%) [4]: 95%
Population Pyknosed Nuclei (%) [4]: 76%
Population Tubulin-Different-Phenotype (%) [4]: 73%
Total Cell Count [4]: 189
Population Apoptotic (%) [5]: 55%
Population Fragmented Nuclei (%) [5]: 16%
Population Healthy Nuclei (%) [5]: 52%
Population Hoechst High Intensity Objects (%) [5]: 18%
Population Membrane Permeable-Phenotype (%) [5]: 0%
Population Mitochondria Different-Phenotype (%) [5]: 50%
Population Mitotic Cells (%) [5]: 45%
Population Normal (%) [5]: 81%
Population Pyknosed Nuclei (%) [5]: 31%
Population Tubulin-Different-Phenotype (%) [5]: 25%
Total Cell Count [5]: 234
Population Apoptotic (%) [6]: 16%
Population Fragmented Nuclei (%) [6]: 4%
Population Healthy Nuclei (%) [6]: 57%
Population Hoechst High Intensity Objects (%) [6]: 5%
Population Membrane Permeable-Phenotype (%) [6]: 7%
Population Mitochondria Different-Phenotype (%) [6]: 14%
Population Mitotic Cells (%) [6]: 83%
Population Normal (%) [6]: 94%
Population Pyknosed Nuclei (%) [6]: 37%
Population Tubulin-Different-Phenotype (%) [6]: 31%
Total Cell Count [6]: 355
Population Apoptotic (%) [7]: 63%
Population Fragmented Nuclei (%) [7]: 10%
Population Healthy Nuclei (%) [7]: 29%
Population Hoechst High Intensity Objects (%) [7]: 14%
Population Membrane Permeable-Phenotype (%) [7]: 0%
Population Mitochondria Different-Phenotype (%) [7]: 95%
Population Mitotic Cells (%) [7]: 36%
Population Normal (%) [7]: 85%
Population Pyknosed Nuclei (%) [7]: 60%
Population Tubulin-Different-Phenotype (%) [7]: 87%
Total Cell Count [7]: 193
Population Apoptotic (%) [8]: 34%
Population Fragmented Nuclei (%) [8]: 3%
Population Healthy Nuclei (%) [8]: 25%
Population Hoechst High Intensity Objects (%) [8]: 6%
Population Mitochondria Different-Phenotype (%) [8]: 88%
Population Mitotic Cells (%) [8]: 65%
Population Normal (%) [8]: 93%
Population Pyknosed Nuclei (%) [8]: 71%
Population Tubulin-Different-Phenotype (%) [8]: 95%
Total Cell Count [8]: 177
Population Apoptotic (%) [9]: 47%
Population Fragmented Nuclei (%) [9]: 15%
Population Healthy Nuclei (%) [9]: 64%
Population Hoechst High Intensity Objects (%) [9]: 8%
Population Membrane Permeable-Phenotype (%) [9]: 2%
Population Mitochondria Different-Phenotype (%) [9]: 24%
Population Mitotic Cells (%) [9]: 52%
Population Normal (%) [9]: 91%
Population Pyknosed Nuclei (%) [9]: 19%
Population Tubulin-Different-Phenotype (%) [9]: 18%
Total Cell Count [9]: 336
Population Apoptotic (%) [10]: 14%
Population Fragmented Nuclei (%) [10]: 5%
Population Healthy Nuclei (%) [10]: 76%
Population Hoechst High Intensity Objects (%) [10]: 3%
Population Membrane Permeable-Phenotype (%) [10]: 5%
Population Mitochondria Different-Phenotype (%) [10]: 7%
Population Mitotic Cells (%) [10]: 85%
Population Normal (%) [10]: 96%
Population Pyknosed Nuclei (%) [10]: 18%
Population Tubulin-Different-Phenotype (%) [10]: 26%
Total Cell Count [10]: 601
Population Apoptotic (%) [11]: 74%
Population Fragmented Nuclei (%) [11]: 15%
Population Healthy Nuclei (%) [11]: 29%
Population Hoechst High Intensity Objects (%) [11]: 16%
Population Membrane Permeable-Phenotype (%) [11]: 2%
Population Mitochondria Different-Phenotype (%) [11]: 85%
Population Mitotic Cells (%) [11]: 25%
Population Normal (%) [11]: 83%
Population Pyknosed Nuclei (%) [11]: 54%
Population Tubulin-Different-Phenotype (%) [11]: 93%
Total Cell Count [11]: 189
Population Apoptotic (%) [12]: 61%
Population Fragmented Nuclei (%) [12]: 5%
Population Healthy Nuclei (%) [12]: 26%
Population Hoechst High Intensity Objects (%) [12]: 5%
Population Membrane Permeable-Phenotype (%) [12]: 7%
Population Mitochondria Different-Phenotype (%) [12]: 76%
Population Mitotic Cells (%) [12]: 38%
Population Normal (%) [12]: 94%
Population Pyknosed Nuclei (%) [12]: 67%
Population Tubulin-Different-Phenotype (%) [12]: 82%
Total Cell Count [12]: 202
